An excerpt weighted towards active compounds, which were near 3.6% of everything screened.
EBNA-1 inhibitor: blocks EBNA-1 binding to DNA; EBNA-1 DNA binding, fluorescence polarization; inhibition, % at 14.8 µM; 300,000 compounds, 0.34% hits; in the data active = inhibition above about 28%
ZTA counter: counter-screen for EBNA-1 inhibitors: inhibitors of Epstein-Barr virus ZTA; 320,000 compounds, 0.15% hits; P03206; inhibition, % at 11 µM; ZTA-DNA binding, fluorescence polarization; AID 2234; in the data active = inhibition above about 33%
Target sequence (P03206 whole entry, looked up): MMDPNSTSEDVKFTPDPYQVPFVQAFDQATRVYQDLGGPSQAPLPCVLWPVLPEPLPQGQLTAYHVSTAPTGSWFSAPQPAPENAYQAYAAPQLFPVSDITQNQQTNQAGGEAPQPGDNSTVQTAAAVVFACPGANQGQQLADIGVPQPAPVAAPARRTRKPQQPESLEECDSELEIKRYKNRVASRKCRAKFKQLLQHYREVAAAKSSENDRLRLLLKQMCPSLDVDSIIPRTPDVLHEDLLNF
NS3 helicase inh: blocks Hepatitis C virus NS3 helicase unwinding | NS3 helicase DNA unwinding, Cy5 molecular beacon fluorescence | inhibition, % at 10.9 µM | 290,000 compounds, 0.56% hits;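 active = inhibition above the mean of all tested compounds plus 3 SD, set per campaign, cut at about 35% in these data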;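 note: 0% = DMSO wells and 100% = thioflavine S control wells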
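Compound dosing – single dose, 10.9 µM nominal final, DMSO 0.8% final · System – NS3 helicase fragment of HCV · Buffer or medium – MOPS pH 6.5, MgCl2, DTT, Tween20, BSA · Signal – Cy5 beacon fluorescence read at start and 1 h · Also added – annealed dual-labelled DNA beacon duplex, ATP-started · Schedule – 1 h at 25 °C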
NR3A LBD binder: modulators (binders) of human NR3A ligand-binding domain. NR3A LBD differential scanning fluorimetry, Tm shift; 0% = protein alone, 100% = glycine-bound protein. Tm shift relative to glycine control, % at 25 µM. 340,000 compounds, 2.5% hits. AID 1259313;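 active = melting temperature shift of at least 10% of the positive control shift, at one fixed dose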
FID counter: displaces DNA intercalator in HCV helicase counter-screen; DNA fluorescent intercalator displacement, fluorescence; inhibition, % at 7.9 µM; 290,000 compounds, 0.17% hits; in the data active = inhibition above about 37%;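 note: 0% = vehicle and 100% = reference compound; higher means more ethidium bromide displaced from hairpin DNA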
FGF22 binding: FGF22 (human) thermal shift binding; Q9HCT0; recombinant FGF22 thermal shift, SYPRO orange fluorescence; percent of sucrose octasulfate shift, DMSO zero; activity (Tm shift, normalised), % at 9.99 µM; 340,000 compounds, 1.5% hits;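 active = mean Tm shift, scaled 0 neutral to 100 positive control, at about 1.3% or above, every replicate too, limit read from the data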
Target sequence (Q9HCT0 whole entry, looked up): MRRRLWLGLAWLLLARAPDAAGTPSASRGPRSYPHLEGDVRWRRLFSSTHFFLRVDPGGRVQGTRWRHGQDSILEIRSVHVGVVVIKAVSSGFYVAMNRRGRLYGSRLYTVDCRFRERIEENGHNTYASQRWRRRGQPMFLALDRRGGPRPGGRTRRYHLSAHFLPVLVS
Active calls of the source: *; nt = not tested or not shown.

SMILES	EBNA-1 inhibitor	ZTA counter	NS3 helicase inh	NR3A LBD binder	FID counter	FGF22 binding
COC(=O)c1ccc(NC(=O)Nc2ccc(OC)cc2)cc1	-9	-7	-12	10*	-1	0
S=C(NCCc1ccccc1)Nc1ccc(Cl)cc1	-2	-10	2	27*	-1	1.5*
OC[C@H]1[C@H]2c3ccccc3NC[C@H]2N1Cc1ccccc1Cl	nt	nt	nt	nt	nt	0
O=C(/C=C/c1ccccc1)NCC(=O)N/N=C/c1ccccc1[N+](=O)[O-]	-3	-7	11	-6	-17	43*
CNS(=O)(=O)c1cccc(C(=O)OCc2csc(-c3ccccc3)n2)c1	-15	-6	-5	-19	-12	nt
COCCn1nnnc1C(c1ccccc1OC)N1CCN(C(=O)c2ccco2)CC1 (stereo not given)	-4	3	8	1	-23	2.1*
O=C(CCCCn1c(=O)c2ccccc2n(Cc2ccc(Cl)cc2)c1=O)NCc1ccco1	-12	6	-2	14*	-15	nt
CCNC(=O)C[C@@H]1CC[C@@H](NC(=O)C2CC2)[C@H](CO)O1	nt	nt	nt	nt	nt	0
CC(C)NC(=O)N[C@H]1CC[C@H](CCNC(=O)C2CCOCC2)O[C@H]1CO	nt	nt	nt	nt	nt	0
CN(C(=O)c1cccc(NC(=O)Cc2ccc(NC(=O)C3CCCN(S(=O)(=O)c4cccc([N+](=O)[O-])c4)C3)cc2)c1)C1CCCC1 (stereo not given)	nt	nt	nt	10*	nt	0
C=CC[C@]1(C(=O)N(C)C)N=C(c2ccc(OCCCO)cc2)O[C@H]1c1ccccc1	nt	nt	nt	nt	nt	0
CCOc1ccc(C(NC(=O)c2ccco2)c2ccc(OC)c(OC)c2)cc1 (stereo not given)	-2	13	-12	-1	-23	nt
COc1ccc(Nc2nc(=O)c3cc([N+](=O)[O-])ccc3s2)cc1	nt	nt	6	13*	2	0
Fc1ccc(NC(=S)Nc2ccc(Br)cc2)cc1	-7	-13	0	15*	-3	nt
COc1ccc(-c2cc(C(=O)N/N=C/c3ccc4c(c3)OCO4)c3ccccc3n2)c(OC)c1	-5	1	-8	-3	-1	nt
CCCNC(=O)Nc1ccc2c(c1)OC[C@@H](C)N(Cc1ccncc1)C[C@H](C)[C@@H](OC)CN(C)C2=O	nt	nt	nt	nt	nt	0
COc1ccc(NC(=O)N(C)C[C@@H]2Oc3ncc(C#CCN(C)C)cc3C(=O)N([C@H](C)CO)C[C@H]2C)cc1	nt	nt	nt	nt	nt	0
CCNC(=O)[C@H]1[C@H](CO)[C@H]2Cn3c(ccc(-c4ccc(F)cc4)c3=O)[C@H]2N1C(=O)Cc1cccnc1	nt	nt	nt	nt	nt	0
Cc1cc(C2=NNC(=NC3CC3)SC2)c(C)n1-c1ccccc1	nt	nt	12	0	-9	0
C[C@@H]1CN([C@H](C)CO)C(=O)c2cc(NC(=O)NC3CCCCC3)ccc2O[C@@H](C)CCCCO[C@@H]1CN(C)C(=O)c1ccccc1	nt	nt	nt	nt	nt	0
CCNC(=O)CC1C(=O)N(c2ccc(F)cc2)C(=O)N1Cc1ccccn1 (stereo not given)	3	5	0	0	-1	nt
O=C(c1cncc(Br)c1)N1CCc2ccccc2C1	0	18	5	15*	-8	nt
CN(C)S(=O)(=O)c1ccc(C(=O)NCC(=O)N/N=C/c2ccccc2)cc1	2	13	1	-1	-17	44*
CC(=O)Nc1ccc(S(=O)(=O)Nc2nc3ccccc3nc2N2CCc3ccccc3C2)cc1	11	-1	-13	16*	-21	0
COc1ccccc1NC(=O)c1cc2n(n1)C(C(F)(F)F)CC(c1ccc3c(c1)OCO3)N2 (stereo not given)	1	1	-7	-1	-15	nt
SMILES	EBNA-1 inhibitor	ZTA counter	NS3 helicase inh	NR3A LBD binder	FID counter	FGF22 binding
COCC#Cc1ccc2c(c1)O[C@@H](CN(C)Cc1ccc(F)cc1)[C@@H](C)CN([C@H](C)CO)S2(=O)=O	nt	nt	nt	nt	nt	0
Oc1ccc(/C=N/NC(=S)Nc2cccnc2)c(O)c1	-8	1	2	12*	-2	nt
COc1ccc(-n2c(SCC(=O)Nc3ccc(Cl)cc3)nc(O)c(Cc3ccccc3)c2=O)cc1	11	1	-12	10*	-45	0
O=C(COc1ccc(S(=O)(=O)NC2CCCC2)cc1)NCC1CCCO1 (stereo not given)	-9	-1	4	2	-1	43*
Cc1ccc(CNC(=S)Nc2cc(C(=O)O)ccc2C)cc1	8	5	2	1	-9	0
CCc1c(C)sc2nc3c(C(=O)N4CCOCC4)cc(C(=O)c4ccccc4O)cn3c(=O)c12	-2	10	3	-3	-2	43*
C=CCc1cccc2cc(C(=O)Nc3ccccc3C(=O)O)c(=O)oc12	nt	nt	28	0	-26	43*
CCC(=O)N1CC[C@@H]2[C@H](CO)Nc3ccc(-c4ccc(C(=O)N(C)C)cc4)cc3[C@@H]21	nt	nt	nt	nt	nt	0
Cc1ccccc1NC(=S)NCCc1c[nH]c2ccccc12	3	19	4	-10	-2	0
CSc1nsc(SCC(=O)Nc2ccccc2C(=O)O)n1	0	-1	12	2	-19	1.5*
COc1ccc(C(=O)Nc2cc(C)on2)cc1OC	-5	-3	5	-3	-9	0
COc1ccc(CN(C)C[C@H]2Oc3c(NC(=O)NC4CCCCC4)cccc3C(=O)N([C@H](C)CO)C[C@H]2C)cc1	nt	nt	nt	nt	nt	0
Cc1ccccc1S(=O)(=O)N1CCCCN2[C@H](CO)[C@H](c3ccc(-c4ccccc4)cc3)[C@H]2C1	nt	nt	nt	nt	nt	0
C(=C\c1nccc2c1[nH]c1ccccc12)/c1ccccc1	11	12	-19	16*	10	0
O=S(=O)(c1cccs1)N1CCCCN2[C@@H](CO)[C@H](c3ccc(Br)cc3)[C@@H]2C1	nt	nt	nt	nt	nt	0
COC(=O)c1c(-c2cc(C)ccc2C)csc1NC(=O)C1CC=CCC1C(=O)O (stereo not given)	11	8	28	-1	-35	1
O=C(N/N=C/c1ccc(F)cc1)c1cc(-c2ccccn2)nc2ccccc12	nt	nt	nt	1	nt	0
C/C(=N\NC(=O)c1nnn(-c2nonc2N)c1CN(C)c1ccccc1)c1cccc(O)c1	1	-22	-6	5	-27	0
O=C(CN1CCCCC1)Nc1ccc(S(=O)(=O)N2CCCCCC2)cc1	0	2	-5	11*	12	nt

Screening data as filed in PubChem.
